From ChEMBL document CHEMBL1641376, “Novel bis-, tris-, and tetrakis-tertiary amino analogs as antagonists at neuronal nicotinic receptors that mediate nicotine-evoked dopamine release” (Bioorg Med Chem Lett, 2011)

What was measured:
Assay type in all cases: functional, tissue-based
[1] = target: Neuronal acetylcholine receptor subunit alpha-6 (Rattus norvegicus) (UniProt P43143); assay: Antagonist activity at alpha6 nAChR in rat striatum assessed as inhibition of nicotine-induced [3H]dopamine release relative to nicotine
Procedure, shortened: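 [3H]DA release from superfused rat striatal slices was evoked by 10 μM nicotine and tested across a full analogue concentration range. IC50 and Imax were derived from the concentration-response curves, with inhibition relative to the nicotine response in the absence of analogue. 4–6 independent experiments.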

[2] = target: Neuronal acetylcholine receptor subunit alpha-6 (Rattus norvegicus, UniProt P43143); assay: Antagonist activity at alpha6 nAChR in rat striatum assessed as inhibition of nicotine-induced [3H]dopamine release
Procedure, shortened: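 Superfused rat striatal slices preloaded with [3H]DA; release evoked by 10 μM nicotine. Screening used 100 nM analogue, with inhibition expressed as % of the nicotine response without analogue (≥3 independent experiments, each in duplicate). Compounds giving >40% inhibition had full concentration-response curves run to derive IC50 and Imax (4–6 independent experiments).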

[3] = target: Neuronal acetylcholine receptor subunit alpha-6 (Rattus norvegicus) (UniProt P43143); assay: Antagonist activity at alpha6 nAChR in rat striatum assessed as inhibition of nicotine-induced [3H]dopamine release at 100 nM relative to control
Procedure, shortened: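 Superfused rat striatal slices preloaded with [3H]DA. Nicotine-evoked [3H]DA release was elicited by 10 μM nicotine with 100 nM analogue present. Inhibition is expressed as a percentage of the nicotine response under control conditions without analogue. At least 3 independent experiments, each in duplicate.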

Sequence of Neuronal acetylcholine receptor subunit alpha-6 (Rattus norvegicus) (P43143 whole entry, the tested form may be a part): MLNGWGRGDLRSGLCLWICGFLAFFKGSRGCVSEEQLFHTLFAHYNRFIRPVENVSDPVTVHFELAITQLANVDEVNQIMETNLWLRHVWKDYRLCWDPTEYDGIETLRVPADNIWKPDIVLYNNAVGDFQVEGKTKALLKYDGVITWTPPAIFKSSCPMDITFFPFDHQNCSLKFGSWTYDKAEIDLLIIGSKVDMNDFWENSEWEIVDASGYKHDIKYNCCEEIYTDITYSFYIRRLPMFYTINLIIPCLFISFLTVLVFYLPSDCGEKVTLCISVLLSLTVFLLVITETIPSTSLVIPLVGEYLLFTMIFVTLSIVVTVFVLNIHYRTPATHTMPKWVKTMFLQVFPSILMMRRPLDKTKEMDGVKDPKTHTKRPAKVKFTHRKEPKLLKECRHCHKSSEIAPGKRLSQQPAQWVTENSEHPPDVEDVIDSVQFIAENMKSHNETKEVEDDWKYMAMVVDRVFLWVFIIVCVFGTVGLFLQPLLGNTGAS
Sequence of Neuronal acetylcholine receptor subunit alpha-6 (P43143 whole entry, the tested form may be a part): as above

SMILES	Imax [1]	IC50 [2]	inhibition [3]
c1ccc2c(c1)CCN(CCCCCCCCCCCCN1CCc3ccccc3C1)C2	76%	8.59 nM	
c1ccc2c[n+](CCCCCCCCCCCC[n+]3ccc4ccccc4c3)ccc2c1	53%	40 nM	
CC1=CCCN(CCCC#Cc2cc(C#CCCCN3CCC=C(C)C3)cc(C#CCCCN3CCC=C(C)C3)c2)C1	67%	3.22 nM	83%
c1ccc2c(c1)CCN(CCCCCc1cc(CCCCCN3CCc4ccccc4C3)cc(CCCCCN3CCc4ccccc4C3)c1)C2	58%	0.35 nM	58%
Cc1ccc[n+](CCCC#Cc2cc(C#CCCC[n+]3cccc(C)c3)cc(C#CCCC[n+]3cccc(C)c3)c2)c1	67%	0.2 nM	40%
OCCCC1=CCCN(CCCCCc2cc(CCCCCN3CCC=C(CCCO)C3)c(CCCCCN3CCC=C(CCCO)C3)cc2CCCCCN2CCC=C(CCCO)C2)C1	64%	30 nM	40%
c1ccc2c(c1)CCN(CCCCCCCCCCN1CCc3ccccc3C1)C2	74%	9.91 nM	
c1ccc2c[n+](CCCCCc3cc(CCCCC[n+]4ccc5ccccc5c4)c(CCCCC[n+]4ccc5ccccc5c4)cc3CCCCC[n+]3ccc4ccccc4c3)ccc2c1	52%	56 nM	
c1ccc2c(c1)CCN(CCCCCc1cc(CCCCCN3CCc4ccccc4C3)c(CCCCCN3CCc4ccccc4C3)cc1CCCCCN1CCc3ccccc3C1)C2	64%	205 nM	84%
CC1=CCCN(CCCCCCCCCCN2CCC=C(C)C2)C1	65%	37.4 nM	36%
c1ccc2c[n+](CCCCCc3cc(CCCCC[n+]4ccc5ccccc5c4)cc(CCCCC[n+]4ccc5ccccc5c4)c3)ccc2c1			28%
CC1=CCCN(CCCCCCCCCCCCN2CCC=C(C)C2)C1	60%	0.95 nM	50%
c1ccc2c[n+](CCCCCCCCCC[n+]3ccc4ccccc4c3)ccc2c1	95%	70 nM	
Cc1ccc[n+](CCCCCCCCCCCC[n+]2cccc(C)c2)c1	63%	2 nM	
OCCCc1ccc[n+](CCCCCc2cc(CCCCC[n+]3cccc(CCCO)c3)c(CCCCC[n+]3cccc(CCCO)c3)cc2CCCCC[n+]2cccc(CCCO)c2)c1	63%	3 nM	41%
C(#Cc1ccccc1C#CCCCN1CCc2ccccc2C1)CCCN1CCc2ccccc2C1			18%
Cc1ccc[n+](CCCCCCCCCC[n+]2cccc(C)c2)c1	63%	180 nM	
C(#Cc1ccccc1C#CCCC[n+]1ccc2ccccc2c1)CCC[n+]1ccc2ccccc2c1	59%	63 nM	
